# Assay results as given in ChEMBL document CHEMBL2163243, “Metaproterenol, isoproterenol, and their bisdimethylcarbamate derivatives as human cholinesterase inhibitors” (J Med Chem, 2012).
# Legend:
# [1] = biological target: T1, Cholinesterase (Homo sapiens, UniProt P06276); assay: Inhibition of human BChE D70G mutant atypical homozygous variant using propionylthiocholine as substrate by Ellman's method; settings: TDE = time-dependent effect
# Method in brief: (§1)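 Reversible inhibition of plasma BChE (phenotyped donor plasma, diluted 150 - 300 times) measured at several PTCh concentrations, with and without inhibitor (0.5 mM - 10 mM). Ellman read-out at 412 nm, DTNB 0.3 mM final, 0.1 M phosphate pH 7.4, 25 °C. Ki,app per substrate concentration from the Hunter-Downs equation by linear regression. Y-intercept gives K(I) and x-intercept gives K(S).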
# Target sequence in this assay (P06276 whole entry): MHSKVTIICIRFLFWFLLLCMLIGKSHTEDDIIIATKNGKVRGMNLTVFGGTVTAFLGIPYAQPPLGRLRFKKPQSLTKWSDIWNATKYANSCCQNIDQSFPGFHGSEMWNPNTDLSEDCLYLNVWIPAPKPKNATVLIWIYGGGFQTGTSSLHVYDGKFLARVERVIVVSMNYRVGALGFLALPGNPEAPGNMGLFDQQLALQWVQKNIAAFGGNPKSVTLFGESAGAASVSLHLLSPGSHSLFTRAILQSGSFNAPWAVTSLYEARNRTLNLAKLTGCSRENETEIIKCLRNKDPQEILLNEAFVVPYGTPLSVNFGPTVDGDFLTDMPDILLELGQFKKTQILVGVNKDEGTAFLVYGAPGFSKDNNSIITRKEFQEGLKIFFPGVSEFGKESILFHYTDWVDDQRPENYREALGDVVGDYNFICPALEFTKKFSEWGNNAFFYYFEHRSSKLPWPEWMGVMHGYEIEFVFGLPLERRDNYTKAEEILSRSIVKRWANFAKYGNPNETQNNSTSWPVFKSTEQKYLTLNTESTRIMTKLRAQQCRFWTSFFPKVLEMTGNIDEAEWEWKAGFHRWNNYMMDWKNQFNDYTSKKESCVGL
# [2] = biological target: T1, Cholinesterase; assay: Inhibition of human BChE D70G/T243M/G390V mutant atypical-fluoride resistant heterozygous variant using propionylthiocholine as substrate assessed as inhibition rate constant incubated up to 30 mins prior to substrate addition by Ellman's method
# Method in brief: (§2)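 BChE from heparinized human donor plasma (centrifuged supernatant, phenotyped), unpurified, diluted 150 - 300 times in phosphate buffer. Enzyme incubated ≤30 min with carbamate in 0.1 M phosphate buffer pH 7.4, 25 °C. Reaction stopped with PTCh (4.0 mM final) and residual activity read by Ellman (DTNB 0.3 mM final, 412 nm). At least three carbamate concentrations, at least two experiments. First-order constants from ln(v0/vi) vs time; ki = kmax/Ki.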
# Target sequence in this assay (P06276 29-602 limits assumed): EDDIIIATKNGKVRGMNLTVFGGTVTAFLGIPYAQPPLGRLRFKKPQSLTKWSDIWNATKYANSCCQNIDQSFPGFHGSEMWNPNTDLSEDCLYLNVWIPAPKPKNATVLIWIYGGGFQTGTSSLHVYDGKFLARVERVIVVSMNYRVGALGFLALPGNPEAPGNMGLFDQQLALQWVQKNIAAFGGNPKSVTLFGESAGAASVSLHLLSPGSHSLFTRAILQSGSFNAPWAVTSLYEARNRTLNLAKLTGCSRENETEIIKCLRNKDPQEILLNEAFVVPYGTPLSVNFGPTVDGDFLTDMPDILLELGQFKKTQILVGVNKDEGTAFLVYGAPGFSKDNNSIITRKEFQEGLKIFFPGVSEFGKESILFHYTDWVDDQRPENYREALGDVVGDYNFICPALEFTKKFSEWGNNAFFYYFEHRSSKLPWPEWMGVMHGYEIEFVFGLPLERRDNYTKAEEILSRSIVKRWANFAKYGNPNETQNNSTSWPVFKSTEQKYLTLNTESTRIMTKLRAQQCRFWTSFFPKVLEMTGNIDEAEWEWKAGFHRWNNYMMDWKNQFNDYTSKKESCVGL
# [3] = biological target: T1, Cholinesterase; assay: Inhibition of human BChE D70G mutant usual-atypical heterozygous variant using propionylthiocholine as substrate assessed as inhibition rate constant incubated up to 30 mins prior to substrate addition by Ellman's method; method in brief: as §2
# Target sequence in this assay (P06276 29-602 limits assumed): as above
# [4] = biological target: T1, Cholinesterase; assay: Inhibition of human BChE D70G/T243M/G390V mutant atypical-fluoride resistant heterozygous variant using propionylthiocholine as substrate by Ellman's method; settings: TDE = time-dependent effect; method in brief: as §1
# Target sequence in this assay (P06276 whole entry): as the sequence (P06276 whole entry) above
# [5] = biological target: T2, Acetylcholinesterase (Homo sapiens, UniProt P22303); assay: Inhibition of human AChE using acetylthiocholine as substrate assessed as inhibition rate constant by Ellman's method
# [6] = biological target: T1, Cholinesterase; assay: Inhibition of human BChE usual homozygous variant using propionylthiocholine as substrate assessed as inhibition rate constant incubated up to 30 mins prior to substrate addition by Ellman's method; method in brief: as §2
# Target sequence in this assay (P06276 29-602 limits assumed, stated change not applied): as the sequence (P06276 29-602 limits assumed) above
# [7] = biological target: Cholinesterase (Homo sapiens, UniProt P06276, D98G); assay: Inhibition of human BChE D70G mutant atypical homozygous variant using propionylthiocholine as substrate assessed as inhibition rate constant incubated up to 30 mins prior to substrate addition by Ellman's method; method in brief: as §2
# [8] = biological target: Cholinesterase (Homo sapiens, UniProt P06276, T271M/G418V); assay: Inhibition of human BChE T243M/G390V mutant fluoride-resistant homozygous variant using propionylthiocholine as substrate assessed as inhibition rate constant incubated up to 30 mins prior to substrate addition by Ellman's method; method in brief: as §2
# [9] = biological target: T2, Acetylcholinesterase; assay: Inhibition of human AChE using acetylthiocholine as substrate by Ellman's method
# [10] = biological target: T1, Cholinesterase; assay: Inhibition of human BChE usual homozygous variant using propionylthiocholine as substrate by Ellman's method; settings: TDE = time-dependent effect; method in brief: as §1
# Target sequence in this assay (P06276 whole entry): as the sequence (P06276 whole entry) above
# [11] = biological target: T1, Cholinesterase; assay: Inhibition of human BChE D70G mutant usual-atypical heterozygous variant using propionylthiocholine as substrate by Ellman's method; settings: TDE = time-dependent effect; method in brief: as §1
# Target sequence in this assay (P06276 whole entry): as above
# [12] = biological target: T1, Cholinesterase; assay: Inhibition of human BChE T243M/G390V mutant fluoride-resistant homozygous variant using propionylthiocholine as substrate by Ellman's method; settings: TDE = time-dependent effect; method in brief: as §1
# Target sequence in this assay (P06276 whole entry): as above
# [13] = organism: Homo sapiens; assay: Selectivity ratio of apparent dissociation constant for enzyme-inhibitor complex for human AChE to apparent dissociation constant for enzyme-inhibitor complex for human BChE T243M/G390V mutant fluoride-resistant homozygous variant
# Method in brief: (§3)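 Human plasma BChE (phenotyped variants) and hemolysed erythrocyte AChE were used unpurified, with plasma diluted 150-300x and erythrocytes 600x. Activity was read by the Ellman method at 412 nm (DTNB 0.3 mM final) in 0.1 M phosphate, pH 7.4, 25 °C. Substrate was PTCh for BChE and ATCh for AChE, each at several concentrations, with inhibitor at 0.5-10 mM. Ki is the y-intercept of a Hunter-Downs linear regression.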
# [14] = biological target: T1, Cholinesterase; assay: Binding affinity to human BChE D70G mutant atypical homozygous variant relative to terbutaline
# Target sequence in this assay (P06276 whole entry): as above
# [15] = organism: Homo sapiens; assay: Selectivity ratio of apparent dissociation constant for enzyme-inhibitor complex for human AChE to apparent dissociation constant for enzyme-inhibitor complex for human BChE D70G mutant atypical homozygous variant; method in brief: as §3
# Cholinesterase (Homo sapiens, UniProt P06276, D98G), sequence (P06276 29-602 D98G limits assumed): as the sequence (P06276 29-602 limits assumed) above, with D70G counted along it
# Cholinesterase (Homo sapiens, UniProt P06276, T271M/G418V), sequence (P06276 29-602 T271M/G418V limits assumed): as the sequence (P06276 29-602 limits assumed) above, with T243M, G390V counted along it
# T2 sequence (P22303 whole entry): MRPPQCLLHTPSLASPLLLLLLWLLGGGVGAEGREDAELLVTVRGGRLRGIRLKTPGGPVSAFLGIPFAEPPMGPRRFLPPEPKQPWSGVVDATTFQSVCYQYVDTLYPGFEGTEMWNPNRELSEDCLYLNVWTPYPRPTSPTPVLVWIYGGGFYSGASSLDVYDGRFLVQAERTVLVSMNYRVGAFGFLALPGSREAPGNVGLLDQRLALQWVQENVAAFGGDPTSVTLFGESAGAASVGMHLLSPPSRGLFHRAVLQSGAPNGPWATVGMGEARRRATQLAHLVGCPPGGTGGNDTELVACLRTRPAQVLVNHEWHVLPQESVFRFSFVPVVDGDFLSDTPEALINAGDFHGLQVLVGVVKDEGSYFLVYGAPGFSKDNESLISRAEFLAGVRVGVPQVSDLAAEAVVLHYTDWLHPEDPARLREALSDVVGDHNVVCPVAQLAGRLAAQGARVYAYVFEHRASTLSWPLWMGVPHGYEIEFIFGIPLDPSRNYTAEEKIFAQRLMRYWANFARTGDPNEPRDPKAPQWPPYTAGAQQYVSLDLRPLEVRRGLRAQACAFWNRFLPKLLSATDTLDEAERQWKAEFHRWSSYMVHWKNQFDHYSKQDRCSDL
SMILES,inhibition [1],Carbamylation rate constant (ki) [2] [×10³ /M/min],bimolecular inhibition rate constant (ki) [3] [×10³ /M/min],inhibition [4],Inhibition rate constant [5] [×10³ /M/min],bimolecular inhibition rate constant (ki) [6] [×10³ /M/min],bimolecular inhibition rate constant (ki) [7] [×10³ /M/min],bimolecular inhibition rate constant (ki) [8] [×10³ /M/min],Ki [9] [µM],inhibition [10],inhibition [11],inhibition [12],Selectivity ratio [13],Ratio [14],Selectivity ratio [15]
CC(C)NCC(O)c1ccc(OC(=O)N(C)C)c(OC(=O)N(C)C)c1.Cl (racemic),tde,87,160,tde,2.5,200,21,140,1400,tde,tde,tde,,,
CC(C)NC[C@H](O)c1ccc(OC(=O)N(C)C)c(OC(=O)N(C)C)c1.Cl,,100,210,,2.7,340,31,150,1200,,,,,,
CC(C)NCC(O)c1ccc(O)c(O)c1 (racemic),,,,,,,,,,,,,4,2,4
CC(C)NC[C@H](O)c1cc(OC(=O)N(C)C)cc(OC(=O)N(C)C)c1.Cl,,550,2200,,4.7,3200,76,1100,390,,,,,,
CC(C)NCC(O)c1cc(O)cc(O)c1 (racemic),,,,,,,,,,,,,4,,4
CC(C)NCC(O)c1cc(OC(=O)N(C)C)cc(OC(=O)N(C)C)c1.Cl (racemic),tde,440,1400,tde,2.3,2200,40,600,710,tde,tde,tde,,,
